Measured values from article PMC9305466 (British Journal of Clinical Pharmacology, 2022).

Legend:
[1] = phase 1 studies; cited from earlier work
[2] = cited from earlier work; for effect of moderate hepatic impairment on exposure (AUC and C max): compared with matched healthy controls
[3] = system: subjects with rheumatoid arthritis (RA); experiment: Exposure-safety analysis; type: in vivo, human; details: up to week 52; for exposures (AUC0‐24) by presence or absence of the five most frequent TEAEs: nausea, nasopharyngitis, upper respiratory tract infection, headache, hypertension
Outline: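 Individual parent and metabolite exposures came from population PK models and were analysed separately for each analyte. Data were pooled from all five studies across all doses. Data collected after rerandomization and a switch of treatment group were excluded. Exposures were compared between subjects with and without each event (serious TEAEs, serious infections). Cmax was also evaluated.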

[4] = system: JAK1; details: GS‐829845 vs filgotinib; cited from earlier work
[5] = system: subjects with moderately to severely active rheumatoid arthritis (RA); experiment: Exposure-efficacy analysis; type: in vivo, human; details: week 12; filgotinib 100 mg group
Outline: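 Individual exposures came from population PK models (nonlinear mixed-effects), built separately for parent and active metabolite. Parent and metabolite exposures were combined as AUCeff, weighted by relative JAK1 inhibition potency. Data were pooled from 3 phase 3 and 2 phase 2 studies: dosed subjects with ≥1 PopPK parameter, plus placebo at week 12. Binary response was fit by nonlinear logistic (Emax on logit) regression, with Clopper-Pearson binomial CIs.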

[6] = system: JAK1‐related interleukin‐6 (IL‐6)‐induced phosphorylated signal transducer and activator of transcription 1 (pSTAT1); details: cited from earlier work

| Structure (SMILES) | half‐life [1] | exposure in elderly subjects (≥75 years) compared with younger subjects [2] | exposure in subjects with severe renal impairment (RI), fold higher [2] | effect of moderate hepatic impairment on exposure (AUC and C max) [2] | exposures (AUC0‐24) by presence or absence of the five most frequent TEAEs [3] | serious TEAEs and serious infections against exposures [3] | potency relative to the parent (JAK1 preferential inhibitor), fold less potent [4] | ACR20 response rate [5] | maximum inhibition of pSTAT1 ([6]; plateaued at or above 200 mg total daily dose) | intermediate inhibition of pSTAT1 ([6]; total daily dose of 100 mg) |
| --- | --- | --- | --- | --- | --- | --- | --- | --- | --- | --- |
| Nc1nc2cccc(-c3ccc(CN4CCS(=O)(=O)CC4)cc3)n2n1 [GS‐829845] | approximately 19 hours | 1.33 fold | 2.74 fold | no clinically relevant effect | similar | no exposure‐driven patterns were present | approximately 10 fold | – | – | – |
| O=C(Nc1nc2cccc(-c3ccc(CN4CCS(=O)(=O)CC4)cc3)n2n1)C1CC1 [filgotinib] | ~7 h | 1.45 fold | 1.54 fold | no clinically relevant effect | similar | no exposure‐driven patterns were present | – | approximately 70% | ~ 78% | ~ 47% |
